Lipid droplet = inhibitors of hepatocyte lipid droplet formation, primary screen, imaging, high-throughput imaging, BODIPY stain; 240,000 compounds, 0.4% hits; AML12 mouse hepatocytes, oleate lipid droplets; inhibition, % at 6.5 µM;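 active = lipid droplet intensity inhibited by at least 50%, with more than 500 cells counted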
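Technique: fluorescence imaging, 20x objective, two fields per well / Assay system: AML12 hepatocytes (mouse) / Measure: % inhibition of lipid droplet signal / Doses: 6.5 µM single-point dosing / Incubation: overnight exposure / Reagent: 100 µM oleic acid challenge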
GAA850 FXN act = FXN promoter activators, primary screen, cell-based, luciferase luminescence, HEK293 lucGAA850; AID 540364, 2011; activation, % at 6 µM; 360,000 compounds, 0.56% hits; HEK293 lucGAA850 FXN promoter luciferase reporter, 24 h; percent of 10 µM SAHA response;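 active = activation above the average of all compounds screened plus 3 SD, cutoff fixed separately per campaign, cut at about 7.5% in these data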;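 also: 0% = DMSO wells and 100% = 10 µM SAHA wells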
proCasp3 act = activators of human procaspase-3 D3A mutant, primary screen, biochemical, absorbance, PC-3 D3A mutant, single concentration. 330,000 compounds, 0.11% hits. activation, % at 8.5 µM. Caspase-3 (Homo sapiens), P42574. recombinant procaspase-3 D3A, Ac-DEVD-pNA absorbance 405 nm. AID 463141, 2010;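 active = activation above the mean of all tested compounds plus 3 SD, cut at about 21% in these data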;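 also: 0% = DMSO alone and 100% = DMSO wells spiked with extra 5 µM PC-3 D3A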
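Evaluation: percent activation relative to control range; Material: Procaspase-3 D3A mutant, all three cleavage aspartates alanine; Compound: single dose, 8.5 µM nominal compound, 0.8% DMSO; Replication: one well per compound; Signal: absorbance at 405 nm, 0 and 120 min; Schedule: 1 h preincubation plus 2 h reaction at 25 °C.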
proCasp7 act = procaspase-7 activators, primary screen, counter-screen for procaspase-3 activator project, biochemical, absorbance, HTS, human; Caspase-7 (Homo sapiens), P55210; recombinant procaspase-7, Ac-DEVD-pNA absorbance 405 nm; D23A/D198A/D206A triple mutant, cannot self-cleave; scale: DMSO 0, 5 µM enzyme 100; activation, % at 8.5 µM; 330,000 compounds, 0.093% hits;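 active = percent activation above the screen-wide mean plus 3 SD, cut at about 25% in these data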
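System: Uncleavable procaspase-7 mutant enzyme; Amount: 2 µM procaspase-7 mutant as dispensed; Schedule: 1 h compound preincubation, 2 h substrate cleavage, 25 °C; Measured by: 405 nm absorbance of p-nitroaniline; Evaluation: percent activation from buffer-corrected 0–120 min absorbance change; Control set: low DMSO alone, high DMSO plus 5 µM PC-7.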
p-CIP stab down = p/CIP-EGFP fusion destabilizers, primary screen, fluorescence, F442A cells. 16 h. 290,000 compounds, 0.01% hits. Q05BA5. decrease of EGFP signal, % at 10 µM;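 active = EGFP signal decrease of at least 30% at 10 µM or well 3 SD below plate mean, unless failing retest; inactive = the rest, including hits failing retest or dose response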
Rce1 inhib = yeast Rce1p protease inhibitors, primary screen, biochemical, fluorescence, cell-free homogeneous; CAAX prenyl protease 2 (Saccharomyces cerevisiae (strain ATCC 204508 / S288c)), Q03530; yeast membranes, quenched prenylated peptide cleavage fluorescence; calls only; 290,000 compounds, 0.27% hits; AID 2563, 2010;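 active = fall in fluorescence gain of 50% or more versus controls, with final raw signal at or below 3038400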;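 also: plate controls were neutral control wells for no effect and wells lacking membranes for full effect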
Target sequence (Q03530 whole entry, looked up): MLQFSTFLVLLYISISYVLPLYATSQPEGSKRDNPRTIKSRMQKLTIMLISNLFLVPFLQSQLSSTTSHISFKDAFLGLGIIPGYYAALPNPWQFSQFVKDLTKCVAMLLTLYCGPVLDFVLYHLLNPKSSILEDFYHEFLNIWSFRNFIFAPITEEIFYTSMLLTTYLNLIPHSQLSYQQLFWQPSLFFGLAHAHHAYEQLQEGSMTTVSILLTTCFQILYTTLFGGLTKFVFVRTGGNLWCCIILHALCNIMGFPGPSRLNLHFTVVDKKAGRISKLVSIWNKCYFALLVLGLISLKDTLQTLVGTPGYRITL
GAA30 counter = GAA30 FXN promoter activators, confirmation, counter-screen for GAA850 frataxin promoter activator project, cell-based, luminescence, HEK293, lucGAA30, triplicate; shares compounds with GAA850 FXN act; HEK293 lucGAA30 FXN promoter luciferase, 24 h; DMSO = 0%, 5 µM ipriflavone = 100%; activation, % at 6 µM; 1,900 compounds, 66% hits;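 active = mean activation above the mean of solvent-only control wells plus 3 SD, cut at about 22% in these data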;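 also: counterscreen of GAA850 promoter hits where activity marks nonselective or luminescence artifacts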
FXN GAA850 conf = FXN GAA850 promoter activators in reporter cells, confirmation, cell-based, luminescence, HEK293 lucGAA850, triplicate. shares compounds with GAA850 FXN act. HEK293 lucGAA850 FXN promoter luciferase reporter, 24 h; 100% = activation by SAHA. activation, % at 6 µM. 1,900 compounds, 86% hits;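 active = mean activation above a set limit taken from the primary screen, cut at about 8% in these data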;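 also: 0% = DMSO wells and 100% = 10 µM SAHA wells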
Numbers without * were called inactive; i = inactive; u = inconclusive; x = no result given. Rows were chosen to be rich in hits. Some 1.2% of all compounds tested hit in one or more screens of this group.

SMILES | Lipid droplet | GAA850 FXN act | proCasp3 act | proCasp7 act | p-CIP stab down | Rce1 inhib | GAA30 counter | FXN GAA850 conf
O=C(NCc1cccnc1)c1cc(C2CCCCN2C(=O)CCCc2ccccc2)on1 (centres undefined) | x | -1.7 | x | x | x | x | x | x
CN(C)c1ccc(-c2nc3ccccn3c2/N=C/c2ccc(Br)cc2)cc1 | 3.5 | 2.4 | 1.0 | -0.7 | -5.7 | i | x | x
CCn1c2ccccc2c2cc(NC(=O)CSc3nnc(-c4ccccc4OC)n3N)ccc21 | x | 8.4* | 0.4 | -7.2 | -3.9 | i | 18.8 | 7.4
O=C1Nc2ccc(Br)cc2/C1=C/C(=O)c1ccccc1 | x | 11.3* | x | x | x | x | -7.9 | 16.6*
CCn1cc([N+](=O)[O-])c(C(=O)N2N=C(c3ccc(Cl)c(Cl)c3)CC2c2ccccc2O)n1 (centres undefined) | 23.3 | 3.7 | 2.1 | 1.4 | 1.3 | i | x | x
COc1ccc(NC(=S)Nc2ccccn2)c(OC)c1 | -11.0 | 8.1* | -3.1 | -0.7 | -12.2 | i | 107.0* | 46.0*
CCc1nc2ccc(C(=O)Nc3cccc(NS(C)(=O)=O)c3)cn2c1N(C)C(=O)c1cccc(OC)c1 | x | 0.0 | x | x | x | x | x | x
CCSc1ccc(-c2cccc([N+](=O)[O-])c2)nn1 | 1.9 | 8.5* | 1.5 | 9.9 | 10.3 | i | 97.4* | 28.5*
COc1cc(/C=C(\C#N)C(=O)c2ccc(O)c(O)c2)cc(I)c1O | x | 0.8 | -9.3 | -3.7 | x | x | x | x
Cn1c(CCN2CCCCC2)nc2cc([N+](=O)[O-])ccc21 | x | 7.7* | 4.7 | -4.3 | -19.9 | i | 18.4 | 17.1*
Cc1cc(NC(=O)Nc2ccc(F)c(Cl)c2)no1 | 3.1 | 1.0 | 6.5 | -2.8 | -7.4 | i | x | x
CCc1cc(C(=O)Nc2cc(S(=O)(=O)N3CCCCC3)ccc2N2CCN(C)CC2)sc1C | x | -2.7 | x | x | x | x | x | x
COc1ccc(C2CC(C(F)(F)F)n3ncc(C(=O)NCC4CCCO4)c3N2)cc1OC (centres undefined) | x | 8.2* | 3.9 | 0.8 | -12.1 | i | 9.1 | 10.9*
Cc1cc(N(C)C)cc(C)c1N=Nc1cc[n+]([O-])cc1 | x | 1.2 | x | x | x | x | x | x
Oc1ccc(Nc2ncnc3c2oc2ccccc23)cc1 | -4.2 | 11.6* | -1.5 | 15.4 | 7.0 | i | 143.2* | 39.7*
Nc1nn2cc(-c3ccc(Br)cc3)nc2c2ccccc12 | 5.8 | 11.6* | -2.1 | 1.2 | 2.0 | u | 119.9* | 49.5*
O=C(NCCCN1CCOCC1)c1cc(-c2cccs2)on1 | x | 20.0* | 2.8 | 0.2 | -24.0 | i | 112.9* | 80.0*
Cc1nn2c(N)c(C#N)cnc2c1-c1ccccc1 | x | 9.0* | 0.8 | 2.4 | -0.4 | i | 37.8* | 20.3*
O=C(COC(=O)c1cnccn1)Nc1ccccc1-c1ccccc1 | x | 0.9 | 9.9 | -3.8 | x | x | x | x

From PubChem
